One block for each compound: values may come before it.
Key:
Mus musculus [1] = test: Tested for antiinflammatory activity on mouse type II collagen arthritis as Paw swelling* of all animals in each group on day 44 at intraperitoneal dose of 12 mg/kg; type: functional
How it was run: (§1)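 DBA/1 mice immunized with bovine type II collagen (Courtenay method, modified), antigen booster at day 21. Compounds given ip from 2 days before the first collagen challenge, then every 2 days. Hind paw dimensions (mm) measured for both limbs of all animals, expressed as mean ± SD. Eight mice per dose; untreated controls pooled from four experiments (48 animals).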

Mus musculus [2] = test: Incidence of disease(mouse type II collagen arthritis) was scored as the percentage of animals within each experimental group that exhibited joint or limb inflammation on day 37 at intraperitoneal of dose 18 mg/kg; type: functional
How it was run: (§2)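 DBA/1 mice were immunized with bovine type II collagen (modified Courtenay method), with a collagen booster on day 21. Compounds were given ip starting 2 days before the first collagen challenge and every 2 days thereafter. Incidence was the percentage of animals per group with joint or limb inflammation, scored on days 23, 30, 37 and 44.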

Mus musculus [3] = test: Tested for antiinflammatory activity on mouse type II collagen arthritis as Paw swelling* of all animals in each group on day 23 at intraperitoneal dose of 18 mg/kg; type: functional; how it was run: as §1
Mus musculus [4] = test: Incidence of disease(mouse type II collagen arthritis) was scored as the percentage of animals within each experimental group that exhibited joint or limb inflammation on day 30 at intraperitoneal of dose 12 mg/kg; type: functional; how it was run: as §2
Mus musculus [5] = test: Incidence of disease(mouse type II collagen arthritis) was scored as the percentage of animals within each experimental group that exhibited joint or limb inflammation on day 23 at intraperitoneal dose of 18 mg/kg; type: functional; how it was run: as §2
Mus musculus [6] = test: Tested for antiinflammatory activity on mouse type II collagen arthritis as Paw swelling* of all animals in each group on day 37 at intraperitoneal dose of 12 mg/kg; type: functional; how it was run: as §1
Mus musculus [7] = test: Incidence of disease(mouse type II collagen arthritis) was scored as the percentage of animals within each experimental group that exhibited joint or limb inflammation on day 23 at intraperitoneal dose of 12 mg/kg; type: functional; how it was run: as §2
Mus musculus [8] = test: Incidence of disease(mouse type II collagen arthritis) was scored as the percentage of animals within each experimental group that exhibited joint or limb inflammation on day 30 at intraperitoneal of dose 18 mg/kg; type: functional; how it was run: as §2
Mus musculus [9] = test: Tested for antiinflammatory activity on mouse type II collagen arthritis as Paw swelling* of all animals in each group on day 23 at intraperitoneal dose of 12 mg/kg; type: functional; how it was run: as §1
Mus musculus [10] = test: Tested for antiinflammatory activity on mouse type II collagen arthritis as Paw swelling* of all animals in each group on day 44 at intraperitoneal dose of 18 mg/kg; type: functional; how it was run: as §1
Mus musculus [11] = test: Incidence of disease(mouse type II collagen arthritis) was scored as the percentage of animals within each experimental group that exhibited joint or limb inflammation on day 44 at intraperitoneal of dose 18 mg/kg; type: functional; how it was run: as §2
Mus musculus [12] = test: Tested for antiinflammatory activity on mouse type II collagen arthritis as Paw swelling* of all animals in each group on day 37 at intraperitoneal dose of 18 mg/kg; type: functional; how it was run: as §1
Mus musculus [13] = test: Incidence of disease(mouse type II collagen arthritis) was scored as the percentage of animals within each experimental group that exhibited joint or limb inflammation on day 44 at intraperitoneal of dose 12 mg/kg; type: functional; how it was run: as §2
Mus musculus [14] = test: Tested for antiinflammatory activity on mouse type II collagen arthritis as Paw swelling* of all animals in each group on day 30 at intraperitoneal dose of 12 mg/kg; type: functional; how it was run: as §1
Mus musculus [15] = test: Incidence of disease(mouse type II collagen arthritis) was scored as the percentage of animals within each experimental group that exhibited joint or limb inflammation on day 37 at intraperitoneal of dose 12 mg/kg; type: functional; how it was run: as §2
Mus musculus [16] = test: Tested for antiinflammatory activity on mouse type II collagen arthritis as Paw swelling* of all animals in each group on 30 at intraperitoneal dose of 18 mg/kg; type: functional
How it was run: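 DBA/1 mice were challenged with bovine type II collagen and boosted on day 21. Dosing was ip from 2 days before the initial challenge, then every 2 days, with eight animals per dose. Hind paw dimensions (mm) were measured for both limbs of all animals and given as mean ± SD. Untreated controls were pooled from four experiments (48 animals).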

[17] = Concentration required to inhibit the growth of chang liver cells; type: functional; conditions: Homo sapiens
Mus musculus [18] = test: Tested for antiinflammatory activity on mouse type II collagen arthritis as Paw swelling* of all animals in each group on day 23 at intraperitoneal dose of 10 mg/kg; type: functional; how it was run: as §1
Mus musculus [19] = test: Incidence of disease(mouse type II collagen arthritis) was scored as the percentage of animals within each experimental group that exhibited joint or limb inflammation on day 30 at intraperitoneal of dose 15 mg/kg; type: functional; how it was run: as §2
Mus musculus [20] = test: Tested for antiinflammatory activity on mouse type II collagen arthritis as Paw swelling* of all animals in each group on day 44 at intraperitoneal dose of 10 mg/kg; type: functional; how it was run: as §1
Mus musculus [21] = test: Tested for antiinflammatory activity on mouse type II collagen arthritis as Paw swelling* of all animals in each group on day 30 at intraperitoneal dose of 10 mg/kg; type: functional; how it was run: as §1
Mus musculus [22] = test: Incidence of disease(mouse type II collagen arthritis) was scored as the percentage of animals within each experimental group that exhibited joint or limb inflammation on day 44 at intraperitoneal of dose 15 mg/kg; type: functional; how it was run: as §2
Mus musculus [23] = test: Tested for antiinflammatory activity on mouse type II collagen arthritis as Paw swelling* of all animals in each group on day 37 at intraperitoneal dose of 15 mg/kg; type: functional; how it was run: as §1
Mus musculus [24] = test: Tested for antiinflammatory activity on mouse type II collagen arthritis as Paw swelling* of all animals in each group on day 23 at intraperitoneal dose of 15 mg/kg; type: functional; how it was run: as §1
Mus musculus [25] = test: Incidence of disease(mouse type II collagen arthritis) was scored as the percentage of animals within each experimental group that exhibited joint or limb inflammation on day 23 at intraperitoneal dose of 10 mg/kg; type: functional; how it was run: as §2
Mus musculus [26] = test: Tested for antiinflammatory activity on mouse type II collagen arthritis as Paw swelling* of all animals in each group on day 30 at intraperitoneal dose of 15 mg/kg; type: functional; how it was run: as §1
Mus musculus [27] = test: Tested for antiinflammatory activity on mouse type II collagen arthritis as Paw swelling* of all animals in each group on day 37 at intraperitoneal dose of 10 mg/kg; type: functional; how it was run: as §1
Mus musculus [28] = test: Tested for antiinflammatory activity on mouse type II collagen arthritis as Paw swelling* of all animals in each group on day 44 at intraperitoneal dose of 15 mg/kg; type: functional; how it was run: as §1
Mus musculus [29] = test: Incidence of disease(mouse type II collagen arthritis) was scored as the percentage of animals within each experimental group that exhibited joint or limb inflammation on day 44 at intraperitoneal of dose 10 mg/kg; type: functional; how it was run: as §2
Mus musculus [30] = test: Incidence of disease(mouse type II collagen arthritis) was scored as the percentage of animals within each experimental group that exhibited joint or limb inflammation on day 37 at intraperitoneal of dose 10 mg/kg; type: functional; how it was run: as §2
Mus musculus [31] = test: Incidence of disease(mouse type II collagen arthritis) was scored as the percentage of animals within each experimental group that exhibited joint or limb inflammation on day 30 at intraperitoneal of dose 10 mg/kg; type: functional; how it was run: as §2
L1210 = test: Concentration required to inhibit the growth of L1210 cells; type: functional, cell-based; conditions: Mus musculus
Mus musculus [32] = test: Incidence of disease(mouse type II collagen arthritis) was scored as the percentage of animals within each experimental group that exhibited joint or limb inflammation on day 37 at intraperitoneal of dose 15 mg/kg; type: functional; how it was run: as §2
Mus musculus [33] = test: Incidence of disease(mouse type II collagen arthritis) was scored as the percentage of animals within each experimental group that exhibited joint or limb inflammation on day 23 at intraperitoneal dose of 15 mg/kg; type: functional; how it was run: as §2

SMILES: CCC(Cc1cnc2nc(N)nc(N)c2n1)c1ccc(C(=O)N[C@@H](CCC(=O)O)C(=O)O)cc1 (some centres undefined) [EDATREXATE]
- Paw swelling (Mus musculus [1]): 2.32 mm
- Animals (Mus musculus [2]): 12%
- Paw swelling (Mus musculus [3]): 2.18 mm
- Animals (Mus musculus [4]): 25%
- Animals (Mus musculus [5]): 12%
- Paw swelling (Mus musculus [6]): 2.34 mm
- Animals (Mus musculus [7]): 25%
- Animals (Mus musculus [8]): 0%
- Paw swelling (Mus musculus [9]): 2.26 mm
- Paw swelling (Mus musculus [10]): 2.18 mm
- Animals (Mus musculus [11]): 12%
- Paw swelling (Mus musculus [12]): 2.19 mm
- Animals (Mus musculus [13]): 50%
- Paw swelling (Mus musculus [14]): 2.28 mm
- Animals (Mus musculus [15]): 38%
- Paw swelling (Mus musculus [16]): 2.24 mm

- IC50 (L1210): 3.7 nM
SMILES: CCC(Cc1cnc2nc(N)nc(N)c2n1)c1ccc(C(=O)NC(CCC(=O)O)C(=O)O)s1 (centres undefined)
- IC50 [17]: 1.6 nM
- Paw swelling (Mus musculus [18]): 2.13 mm
- Animals (Mus musculus [19]): 0%
- Paw swelling (Mus musculus [20]): 2.25 mm
- Paw swelling (Mus musculus [21]): 2.15 mm
- Animals (Mus musculus [22]): 12%
- Paw swelling (Mus musculus [23]): 2.21 mm
- Paw swelling (Mus musculus [24]): 2.15 mm
- Animals (Mus musculus [25]): 0%
- Paw swelling (Mus musculus [26]): 2.17 mm
- Paw swelling (Mus musculus [27]): 2.23 mm
- Paw swelling (Mus musculus [28]): 2.26 mm
- Animals (Mus musculus [29]): 38%
- Animals (Mus musculus [30]): 25%
- Animals (Mus musculus [31]): 0%
- Animals (Mus musculus [32]): 12%
- Animals (Mus musculus [33]): 0%

Source: ChEMBL document CHEMBL1129929, “Analogues of methotrexate in rheumatoid arthritis. 1. Effects of 10-deazaaminopterin analogues on type II collagen-induced arthritis in mice” (J Med Chem, 1997)
